According to ChEMBL document CHEMBL1136473, “6-(2-adamantan-2-ylidene-hydroxybenzoxazole)-O-sulfamate: a potent non-steroidal irreversible inhibitor of human steroid sulfatase” (Bioorg Med Chem Lett, 2003):
Activity calls are given as the source filed them. The calls are words filed in the database; no cut-off is given here.

Legend:
[1] = target: T1, Steryl-sulfatase (Homo sapiens) (UniProt P08842); experiment: Rate constant of inactivation against human steroid sulfatase
T1 sequence (whole entry): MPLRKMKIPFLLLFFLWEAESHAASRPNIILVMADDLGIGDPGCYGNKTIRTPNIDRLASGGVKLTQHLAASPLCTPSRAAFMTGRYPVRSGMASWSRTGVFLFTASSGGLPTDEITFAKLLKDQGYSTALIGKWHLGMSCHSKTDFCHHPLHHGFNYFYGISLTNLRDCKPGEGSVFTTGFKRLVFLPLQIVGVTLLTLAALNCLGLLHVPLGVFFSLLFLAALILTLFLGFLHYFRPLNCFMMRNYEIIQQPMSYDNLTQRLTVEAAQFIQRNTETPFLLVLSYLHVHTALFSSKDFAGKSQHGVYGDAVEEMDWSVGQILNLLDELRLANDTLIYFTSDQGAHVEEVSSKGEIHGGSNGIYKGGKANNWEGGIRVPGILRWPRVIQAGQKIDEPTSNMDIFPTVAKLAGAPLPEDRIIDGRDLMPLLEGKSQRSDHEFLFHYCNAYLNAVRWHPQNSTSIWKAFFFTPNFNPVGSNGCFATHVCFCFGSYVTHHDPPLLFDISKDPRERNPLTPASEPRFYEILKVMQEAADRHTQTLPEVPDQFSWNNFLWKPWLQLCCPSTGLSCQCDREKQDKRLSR
Summary of the method: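 Purified human steroid sulfatase incubated with a range of inhibitor concentrations. Residual enzyme activity measured over time to follow inactivation kinetics, giving Ki and kinact.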

Estrogen receptor = target: T2, Estrogen receptor (Homo sapiens, UniProt P03372); experiment: Affinity for human estrogen receptor alpha
T2 sequence (P03372 whole entry): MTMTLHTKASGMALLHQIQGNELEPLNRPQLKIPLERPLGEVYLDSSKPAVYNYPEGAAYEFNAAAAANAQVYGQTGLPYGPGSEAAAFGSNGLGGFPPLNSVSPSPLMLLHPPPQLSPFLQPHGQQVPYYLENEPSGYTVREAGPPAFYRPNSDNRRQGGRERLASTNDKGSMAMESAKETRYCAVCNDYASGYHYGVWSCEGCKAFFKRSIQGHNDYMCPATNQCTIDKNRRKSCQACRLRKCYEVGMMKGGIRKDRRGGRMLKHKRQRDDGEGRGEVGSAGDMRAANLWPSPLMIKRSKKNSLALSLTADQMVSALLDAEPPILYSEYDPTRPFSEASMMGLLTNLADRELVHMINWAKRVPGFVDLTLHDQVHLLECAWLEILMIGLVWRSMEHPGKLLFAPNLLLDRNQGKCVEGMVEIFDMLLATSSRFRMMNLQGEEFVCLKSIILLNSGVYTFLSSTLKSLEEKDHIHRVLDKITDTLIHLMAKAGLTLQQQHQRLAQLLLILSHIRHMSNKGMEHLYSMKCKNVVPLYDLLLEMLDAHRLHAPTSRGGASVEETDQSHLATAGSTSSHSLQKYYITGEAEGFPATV

Steryl-sulfatase [2] = target: T3, Steryl-sulfatase (Homo sapiens, UniProt P08842); experiment: Inhibitory constant against purified human steroid sulfatase
T3 sequence (P08842 whole entry): T1 sequence (whole entry)

Estrogen receptor beta = Estrogen receptor beta (Homo sapiens, UniProt Q92731); experiment: Affinity for human estrogen receptor beta
Chain of Estrogen receptor beta (Q92731 whole entry): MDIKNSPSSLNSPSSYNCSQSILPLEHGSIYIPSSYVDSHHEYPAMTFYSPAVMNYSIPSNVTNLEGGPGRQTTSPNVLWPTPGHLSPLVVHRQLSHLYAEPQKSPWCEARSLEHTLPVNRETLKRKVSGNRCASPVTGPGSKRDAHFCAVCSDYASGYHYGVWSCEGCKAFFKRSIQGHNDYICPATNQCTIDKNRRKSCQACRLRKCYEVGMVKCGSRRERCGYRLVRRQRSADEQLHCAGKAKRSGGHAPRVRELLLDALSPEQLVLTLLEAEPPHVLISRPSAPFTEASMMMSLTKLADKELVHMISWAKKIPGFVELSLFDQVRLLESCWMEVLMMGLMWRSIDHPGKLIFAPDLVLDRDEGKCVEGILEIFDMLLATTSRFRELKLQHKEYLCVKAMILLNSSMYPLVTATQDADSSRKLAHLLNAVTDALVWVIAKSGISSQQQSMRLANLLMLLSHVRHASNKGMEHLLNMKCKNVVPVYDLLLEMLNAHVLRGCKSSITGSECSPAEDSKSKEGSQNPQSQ

[3] = target: T4, Arylsulfatase A (Homo sapiens) (UniProt P15289); experiment: Inhibitory activity against human Arylsulfatase A (ASA) isolated from human placenta; IA=Inactive
T4 sequence (whole entry): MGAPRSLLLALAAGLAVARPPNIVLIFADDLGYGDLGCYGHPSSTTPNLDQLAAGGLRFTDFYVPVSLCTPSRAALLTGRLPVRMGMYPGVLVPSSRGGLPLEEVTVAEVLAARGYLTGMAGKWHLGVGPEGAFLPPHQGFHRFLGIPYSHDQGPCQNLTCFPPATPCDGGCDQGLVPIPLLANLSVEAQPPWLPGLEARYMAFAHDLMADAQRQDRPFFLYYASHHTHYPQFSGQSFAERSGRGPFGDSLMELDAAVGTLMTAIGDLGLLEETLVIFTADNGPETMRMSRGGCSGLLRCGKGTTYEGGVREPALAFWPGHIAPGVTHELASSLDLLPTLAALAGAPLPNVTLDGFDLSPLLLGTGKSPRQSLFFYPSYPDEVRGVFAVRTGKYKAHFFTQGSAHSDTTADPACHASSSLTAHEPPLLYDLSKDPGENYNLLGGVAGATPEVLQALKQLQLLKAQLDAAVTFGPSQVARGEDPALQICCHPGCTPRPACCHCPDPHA
Summary of the method: (§1)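 Arylsulfatases A and B purified from human placenta and assayed with inhibitor present at up to 10 μM. Time dependence of inhibition examined.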

Steryl-sulfatase [4] = target: T3, Steryl-sulfatase; experiment: Inhibitory activity against human steroid sulfatase expressing in CHO cells; assay type: cell-based
Steryl-sulfatase [5] = target: T3, Steryl-sulfatase; experiment: Inhibitory activity against human steroid sulfatase in fibroblasts
[6] = target: Arylsulfatase B (Homo sapiens) (UniProt P15848); experiment: Inhibitory activity against human aryl sulfatase B (ASB) isolated from human placenta at a concentration up to 10 uM; summary of the method: as §1
Chain of Arylsulfatase B (Homo sapiens) (P15848 whole entry): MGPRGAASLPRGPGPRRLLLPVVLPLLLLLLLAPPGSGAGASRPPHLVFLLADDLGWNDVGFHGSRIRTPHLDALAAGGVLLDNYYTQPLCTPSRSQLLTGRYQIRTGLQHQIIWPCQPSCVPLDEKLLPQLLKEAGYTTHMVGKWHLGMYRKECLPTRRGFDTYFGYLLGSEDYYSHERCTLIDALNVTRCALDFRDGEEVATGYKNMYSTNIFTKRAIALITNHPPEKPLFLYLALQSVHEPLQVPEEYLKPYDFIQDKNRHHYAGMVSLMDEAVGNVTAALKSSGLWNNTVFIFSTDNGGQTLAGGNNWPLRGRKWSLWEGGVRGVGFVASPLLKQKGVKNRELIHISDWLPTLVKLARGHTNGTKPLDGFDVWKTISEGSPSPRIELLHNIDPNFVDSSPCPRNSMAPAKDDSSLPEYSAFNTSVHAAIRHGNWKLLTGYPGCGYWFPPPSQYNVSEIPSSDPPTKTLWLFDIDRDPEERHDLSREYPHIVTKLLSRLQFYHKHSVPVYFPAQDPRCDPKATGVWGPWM

Steryl-sulfatase [7] = target: T3, Steryl-sulfatase; experiment: Inhibitory activity against STS in human MCF-7 breast cancer cells; assay type: cell-based; details: mcf7
Summary of the method: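 Intact MCF-7 breast cancer cells; STS-dependent cleavage of estrone sulfate substrate measured to derive IC50.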

Steryl-sulfatase [8] = target: T3, Steryl-sulfatase; experiment: Inhibition of human STS in keratinocytes; assay type: cell-based

Row | Activity [3] | IC50 (Steryl-sulfatase [4]) [nM] | IC50 (Steryl-sulfatase [5]) [nM] | inhibition [6] [%] | IC50 (Steryl-sulfatase [7]) [nM] | IC50 (Steryl-sulfatase [8]) [nM] | Compound | K inact [1] [U s-1] | EC50 (Estrogen receptor) [nM] | Ki (Steryl-sulfatase [2]) [nM] | EC50 (Estrogen receptor beta) [nM]
1 | – | – | – | – | – | – | C[C@]12CC[C@@H]3c4ccc(OS(N)(=O)=O)cc4CCC3[C@@H]1CCC2=O (single isomer, unassigned) [EMATE] | 0.009 | 2600 | 470 | 3700
2 | inactive | 31.8 | 0.75 | 25 | 2.3 | 0.77 | NS(=O)(=O)Oc1ccc2nc(C=C3C4CC5CC(C4)CC3C5)oc2c1 | 0.097 | > 100000 | 6000 | > 100000
